Bioassay records as filed in PubChem BioAssay.
UPR CHOP act – apoptotic UPR (CHOP) activation. CHO-CHOP luciferase reporter, luminescence; percent of tunicamycin response over DMSO baseline. activation, % at 10 µM. hit rate 0.34% among 330,000. AID 449763;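 active = at 10 µM dose, activation of 40% or more, normalized to positive control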;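 note: 100% = tunicamycin at 10 µg/mL and 0% = DMSO alone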
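measured by = luciferase luminescence | assay system = CHO-CHOP cells, stable luciferase reporter of PERK-eIF2a-CHOP signalling | amount = 500 reporter cells seeded per well | timing = 6 h compound exposure at 37 °C after overnight seeding | controls = positive tunicamycin 10 µg/mL, negative DMSO alone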
NS3 helicase inh – inhibitors of Hepatitis C virus NS3 helicase. hit rate 0.56% among 290,000. NS3 helicase DNA unwinding, Cy5 molecular beacon fluorescence. inhibition, % at 10.9 µM;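 active = inhibition above the mean of all tested compounds plus 3 SD, set per campaign, cut at about 35% in these data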;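 note: 0% = DMSO wells and 100% = thioflavine S control wells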
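Test system: hepatitis C virus NS3 helicase domain fragment enzyme. Also added: annealed dual-labelled DNA beacon duplex, ATP-started. Timing: 60 min unwinding reaction at 25 °C after ATP addition. Technique: Cy5 fluorescence. Measure: % inhibition of unwinding.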
p97 inhibitor – human p97 ATPase inhibition; recombinant p97 ATPase, Kinase-Glo ATP luminescence, 3 h; hit rate 0.42% among 220,000; AID 1481; inhibition, % at 8 µM; P55072; in the data active = inhibition above about 15%;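 note: 0% = DMSO vehicle and 100% = wells lacking enzyme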
UPR XBP1 act – adaptive UPR (XBP1) activation | CHO-XBP1 luciferase reporter, IRE1-XBP1 UPR activation, luminescence; percent of tunicamycin response, DMSO as zero | activation, % at 20 µM | hit rate 0.33% among 330,000 | AID 463104;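 active = versus positive control, 20 µM dose yields 30% or more activation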;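 note: 100% = tunicamycin at 10 µg/mL and 0% = DMSO only wells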
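Material: CHO cell line with stable XBP1 luciferase reporter; schedule: 16-18 h cell attachment at 37 °C, then 6 h compound exposure; signal: glow luminescence from Steady-Glo reagent; medium: serum-containing F12 medium, 10% FBS; benchmarks: tunicamycin 10 µg/mL and vehicle-only wells; read-out: percent activation relative to tunicamycin reference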
M18AAP inhibitor – blocks P. falciparum M18 aspartyl aminopeptidase | AID 1822 | recombinant PfM18AAP, H-Glu-NHMec fluorogenic cleavage | inhibition, % at 7.35 µM | hit rate 1.2% among 290,000;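 active = inhibition above the campaign mean inhibition over all tested compounds plus 3 SD, cut at about 28% in these data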;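 note: 0% = plate median of test compound wells and 100% = 2 mM ZnCl2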
CHOP inhibitor – CHOP inhibition in unfolded protein response | CHO-K1 CHOP-promoter luciferase, tunicamycin-induced, 15-18 h | inhibition, % at 10 µM | hit rate 3.8% among 220,000;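 active = compounds that reduced the stress-induced luciferase reporter signal by more than about 70% of percent inhibition, limit read from the data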;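 note: 0% = tunicamycin plus vehicle and 100% = wells without tunicamycin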
* = called active by the depositor; . = no result shown. A selection: hits, their analogues and other compounds. The true share with any hit is near 4.5%.

SMILES	UPR CHOP act	NS3 helicase inh	p97 inhibitor	UPR XBP1 act	M18AAP inhibitor	CHOP inhibitor
CCN(CC)c1nc(Oc2ccc(C(=O)OC)cc2)nc(N2CCOCC2)n1	1	-4	-2	-1	2	85*
O=C1CN(C(=O)COC(=O)c2c(F)cccc2Cl)c2ccccc2N1	-1	.	.	1	.	.
O=C(Nc1ccccc1Cc1ccccc1)c1ccccc1NS(=O)(=O)c1ccc(Cl)s1	6	-25	3	0	-1	71*
COC(=O)c1ccc(NC(=O)CN2CCN(S(=O)(=O)c3ccc(Br)cc3)CC2)cc1	2	-13	.	-1	0	.
Cc1nn(Cc2ccc(Cl)cc2Cl)c(C)c1NC(=O)c1ccc(COc2cc(Cl)ccc2Cl)o1	5	-4	-2	-2	-5	43
COc1ccc(-c2csc(Nc3ccc(S(N)(=O)=O)cc3)n2)cc1	2	-12	9	8	24	26
O=C(CCSc1nc(-c2ccco2)cc(C(F)(F)F)n1)N1CCN(c2ccccn2)CC1	-4	-18	-6	-5	-7	88*
Cc1ccc2oc(=O)n(CCCOc3ccccc3C)c2c1	1	0	-3	3	8	82*
COc1ccc(C(=O)NC(C)CCCC(C)(C)O)cc1OC1CCN(C(C)=O)CC1 (stereo unspecified)	2	-4	.	-4	-3	.
CCOC(=O)c1ccc(NC(=O)Cn2nnc(-c3ccccc3)n2)cc1	-3	-7	-8	-1	-11	61
Cc1ccc(-n2c(N)c(C(=O)Nc3c(C)n(C)n(-c4ccccc4)c3=O)c3nc4ccccc4nc32)cc1C	8	72*	6	0	-3	91*
O=C(CSc1nc2[nH]ncc2c(=O)n1-c1ccccc1)NCCc1ccccc1	1	10	3	1	15	13
CCOC(=O)c1c(CSc2ccc(C)cc2)oc2ccc(O)cc12	1	-4	3	4	3	107*
CC(C)(C)c1ccc(OCCCNCc2ccccc2)cc1	-1	-75	-1	-1	-6	95*
CCOC(=O)Cc1ccc(NCc2ccc(Cl)cc2)cc1	0	0	1	1	6	78*
O=C(CCN1C(=O)/C(=C\c2ccccc2)SC1=S)N1CCCCC1	8	3	.	-3	-30	.
CCOC(=O)c1[nH]c2ccccc2c1NC(=O)Nc1ccc(OC)cc1	2	-1	-6	-2	-16	87*
CCOc1ccccc1C(=O)Nc1nncs1	-1	2	-2	1	-3	19
CCOC(=O)/C=C/C(=O)Nc1ccccc1-c1ccccc1NC(=O)/C=C/C(=O)OCC	.	8	2	.	-6	80*
COCC(C)NS(=O)(=O)c1ccc(NC(=O)c2ccccn2)cc1 (stereo unspecified)	1	2	-4	-2	-5	8
CCCC1CCc2[nH]nc(C(=O)NN)c2C1 (stereo unspecified)	-1	.	.	-2	.	.
CC(/C=C/C=C/c1ccccc1)=N/NC(=O)CNc1ccc(C)cc1	4	10	-5	-3	6	82*
CCOC(=O)NC(NCc1ccccc1Cl)(C(F)(F)F)C(F)(F)F	0	9	2	3	-7	95*
Cc1cccc(N2CCN(C(=O)Cn3nc(C)n4cccc4c3=O)CC2C)c1 (stereo unspecified)	-2	12	.	0	1	.
Cc1ccc(S(=O)(=O)C(C#N)c2nc3ccccc3nc2N2CCCC2)cc1 (stereo unspecified)	4	6	20*	8	2	13
SMILES	UPR CHOP act	NS3 helicase inh	p97 inhibitor	UPR XBP1 act	M18AAP inhibitor	CHOP inhibitor
CC(=O)SC1CC2=CC(=O)CC[C@]2(C)C2CC[C@@]3(C)C(CC[C@@]34CCC(=O)O4)C12 (stereo partly specified)	.	.	.	.	.	3
Cc1ccc(-c2[nH]nc(N)c2N=Nc2cccc(Cl)c2C)cc1	.	-5	2	.	-5	92*
CCCn1c(N/N=C\C=C\c2ccccc2)nc2c1c(=O)[nH]c(=O)n2C	0	-7	2	4	18	93*
COc1ccc(-c2nc3c(c(=O)[nH]c(=O)n3Cc3ccccc3)n2Cc2ccccc2)cc1	7	0	3	6	-12	76*
CC(=O)Nc1ccc(Nc2cc(C)nc3c(-c4ccc(Cl)cc4)cnn23)cc1	6	-21	0	-1	-1	75*
CCOC(=O)N1CCN(C(=O)C(CC(C)C)NS(=O)(=O)c2ccc(C)cc2)CC1 (stereo unspecified)	1	.	.	-1	.	.
COc1ccc(/C=N/Nc2nnc(-c3ncc[nH]3)c3ccccc23)cc1	7	-12	-4	7	12	-12
COc1ccc(OCC(=O)OCC(=O)NC2CC2)cc1	4	.	.	-1	.	.
CCCC1=C(C(=O)OCC)C(c2ccc(OC)c(C)c2OC)C(C#N)=C(N)O1 (stereo unspecified)	-3	13	-5	-5	1	72*
COc1cc(OC)cc(C(=O)NNC(=O)C(=O)Nc2cc(OC)c(Cl)cc2OC)c1	0	7	.	-4	-2	.
CC(=O)N1CCC(C(=O)c2ccc(Cl)cc2)CC1	-2	8	-3	-3	-1	89*
O=C(CN(c1ccccc1)S(=O)(=O)c1ccc(Cl)cc1)Nc1cccnc1	-1	-3	.	-2	-1	.
CNC(=S)N1N=C(c2cccs2)CC1c1ccc(F)cc1 (stereo unspecified)	1	-13	.	-1	2	.
CCOc1ccc(NC(=O)c2nn(C)c(C(=O)Nc3ccc(OCC)cc3)c2[N+](=O)[O-])cc1	-1	5	.	-3	10	.
Cc1nn(C)cc1C(=O)Nc1cc(Oc2ccc(Cl)cc2)cc([N+](=O)[O-])c1	-3	0	2	0	0	82*
COc1ccc(C)cc1S(=O)(=O)Nc1ccncc1	-2	-3	2	0	-6	17
O=C(O)c1ccc2c(=O)n3c(nc2c1)/C(=C/c1ccccc1OC(F)F)CC3	0	-2	.	2	-9	.
O=C(Nc1cccc(S(=O)(=O)N2CCOCC2)c1)c1cn(-c2ccccc2)nc1-c1ccc(F)cc1	8	6	7	-1	3	72*
O=C(Cc1ccc(NS(=O)(=O)c2cccc(C(F)(F)F)c2)cc1)NCCN1CCOCC1	0	.	.	-4	.	.
CCC(=O)NNc1cccc(Cl)n1	0	-6	-1	-4	2	6
O=C1NC(=Nc2ccc(Cl)cc2)SC1Cc1cc(Cl)ccc1Cl (stereo unspecified)	-2	25	-2	1	1	71*
Cc1cnc(C(=O)OCC(=O)NC(=O)NC(C)C)cn1	-1	2	0	0	4	77*
Cc1ccc(C)c(Cn2c(=O)n(CCC(=O)NCc3ccco3)c(=O)c3ccccc32)c1	-4	-2	-1	-4	0	83*
CC1=CN2C(=N)/C(=C/c3ccco3)C(=O)N=C2S1	-3	6	1	1	-2	24
